Results from publication PMC7810645 (Targeted Oncology, 2020).
Read-outs that look alike come from different tables or passages of the source.

Columns and labels:
patients [1] = settings: cited from earlier work
[2] = Rucaparib plasma pharmacokinetics in patients; assay type: in vivo, human; settings: for AUC(0-t) / Tmax / Cmax: human, plasma, oral; for Tmax: mean (±SD)
Method in brief: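 Oral dosing was 400, 500 or 600 mg BID. Cycle 1 blood was drawn on day −7 (first dose, before bevacizumab), day 1 (bevacizumab infusion) and day 21, at 1, 2, 3, 4, 6, 8 and 24 h post-dose. Plasma was assayed by validated HPLC-MS. Day −7 yielded Cmax, Tmax and AUC0–8h, and days 1/21 gave steady-state Cmax, Cmin and AUC, all by noncompartmental analysis. Summaries were mean, SD, CV, median and geometric mean.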

[3] = test system: patients with high-grade epithelial ovarian, fallopian tube, or primary peritoneal cancer; assay type: in vivo, human
Method in brief: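 Patients had newly diagnosed stage IIIB–IV disease, ECOG 0–1 and no prior anticancer therapy. All received six cycles of carboplatin AUC 5 plus paclitaxel 175 mg/m2 and bevacizumab, each d1 q21d. Oral maintenance drug began within 9 weeks, continuous BID in 28-day cycles, first dose 7 days before bevacizumab. Three-patient cohorts (Fibonacci triplets). DLTs were assessed over the first two cycles, with AEs graded by CTCAE v4.03.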

patients [4] = settings: rucaparib 600 mg BID single agent, ARIEL3; cited from earlier work
PARP2 = settings: read-out: IC50, enzymatic activity of PARP2; cited from earlier work
[5] = test system: PARP enzymes at sites of DNA damage; settings: cited from earlier work
PARP1 = settings: read-out: IC50, enzymatic activity of PARP1; cited from earlier work
[6] = test system: patients with recurrent, platinum-sensitive ovarian cancer; settings: niraparib 300 mg daily + bevacizumab 15 mg/kg d1 q21d vs niraparib 300 mg daily alone; cited from earlier work
[7] = steady state, day 1 (bevacizumab infusion), 400 mg BID, n 3
[8] = steady state, day 1 (bevacizumab infusion), 500 mg BID, n 3
[9] = steady state, day 1 (bevacizumab infusion), 600 mg BID, n 3
[10] = steady state, day 21, with bevacizumab, 400 mg BID, n 2
[11] = steady state, day 21, with bevacizumab, 500 mg BID, n 3
[12] = steady state, day 21, with bevacizumab, 600 mg BID, n 2
[13] = rucaparib 400 mg BID (n = 3) + bevacizumab
[14] = rucaparib 500 mg BID (n = 3) + bevacizumab
[15] = rucaparib 600 mg BID (n = 3) + bevacizumab

CNCc1ccc(-c2[nH]c3cc(F)cc4c3c2CCNC4=O)cc1 [rucaparib]
incidence of increased alanine/aspartate aminotransferase levels (patients [1]; vs olaparib or niraparib): higher incidence
range of trough concentrations ([2]; 400 mg BID): 1.5 to 1.6 µg/mL
range of trough concentrations ([2]; 500 mg BID): 1.8 to 2.0 µg/mL
range of trough concentrations ([2]; 600 mg BID): 1.6 to 2.1 µg/mL
dose proportionality of plasma exposure ([2]; 400-600 mg BID): approximately dose proportional
Cmax and AUC at steady state (days 1 and 21) relative to day −7 ([2]; all dose levels): two to three times higher
Cmin, mean (±SD) ([2]; first administration, day −7, 400 mg BID, n 3): 200 ± 100 ng/mL
Cmin, mean (±SD) ([2]; first administration, day −7, 500 mg BID, n 3): 400 ± 100 ng/mL
Cmin, mean (±SD) ([2]; first administration, day −7, 600 mg BID, n 3): 300 ± 200 ng/mL
AUC(0-t) ([2]; 400 mg): 3400 ± 800 ng·h/mL
Tmax ([2]; 400 mg, first administration, day −7, 400 mg BID, n 3): 3.4 ± 0.7 h
AUC(0-t) ([2]; 500 mg): 4700 ± 1900 ng·h/mL
Cmax ([2]; 500 mg): 900 ± 600 ng/mL
Tmax ([2]; 500 mg, steady state, day 21, with bevacizumab, 500 mg BID, n 3): 2 ± 1 h
AUC(0-t) ([2]; 600 mg): 4900 ± 1600 ng·h/mL
Cmax ([2]; 600 mg): 1000 ± 200 ng/mL
Tmax ([2]; 600 mg, first administration, day −7, 600 mg BID, n 3): 3.4 ± 1.2 h
Tmax [2, 7]: 4.6 ± 2.9 h
Tmax [2, 8]: 1.7 ± 1.2 h
Tmax [2, 9]: 3 ± 1 h
CmaxSS, mean (±SD) [2, 7]: 2400 ± 200 ng/mL
CminSS, mean (±SD) [2, 7]: 1400 ± 300 ng/mL
Ctrough, mean (±SD) [2, 7]: 1600 ± 100 ng/mL
CmaxSS, mean (±SD) [2, 8]: 2600 ± 500 ng/mL
CminSS, mean (±SD) [2, 8]: 1600 ± 700 ng/mL
Ctrough, mean (±SD) [2, 8]: 1800 ± 700 ng/mL
CmaxSS, mean (±SD) [2, 9]: 2600 ± 500 ng/mL
CminSS, mean (±SD) [2, 9]: 1400 ± 300 ng/mL
Ctrough, mean (±SD) [2, 9]: 1600 ± 100 ng/mL
CmaxSS, mean (±SD) [2, 10]: 2600 ± 900 ng/mL
CminSS, mean (±SD) [2, 10]: 1300 ± 400 ng/mL
Ctrough, mean (±SD) [2, 10]: 1500 ± 300 ng/mL
CmaxSS, mean (±SD) [2, 11]: 2300 ± 400 ng/mL
CminSS, mean (±SD) [2, 11]: 1500 ± 500 ng/mL
Ctrough, mean (±SD) [2, 11]: 2000 ± 600 ng/mL
CmaxSS, mean (±SD) [2, 12]: 2500 ± 1300 ng/mL
CminSS, mean (±SD) [2, 12]: 1600 ± 1200 ng/mL
Ctrough, mean (±SD) [2, 12]: 2100 ± 300 ng/mL
maximum tolerated dose (MTD) ([3]; BID, combined with bevacizumab 15 mg/kg d1 q21d): 500 mg
safety concerns from the combination of rucaparib and bevacizumab ([3]; all dose cohorts): no new safety concerns
Anemia, grade 1: number of patients with an event [3, 13]: 1
Arthralgia, grade 1: number of patients with an event [3, 13]: 2 (2)
Arthralgia, grade 1: number of total events [3, 13]: 2 (2)
Cutaneous erythema, grade 1: number of patients with an event [3, 13]: 1
Fatigue, grade 1: number of patients with an event [3, 13]: 1
Feet paresthesia, grade 1: number of patients with an event [3, 13]: 1
Genital herpes, grade 1: number of patients with an event [3, 13]: 1
Genital herpes, grade 2: number of patients with an event [3, 13]: 1
Headache, grade 1: number of patients with an event [3, 13]: 1
Mucosal dryness, grade 1: number of patients with an event [3, 13]: 1
Nausea, grade 1: number of patients with an event [3, 13]: 1
Neuropathy, grade 1: number of patients with an event [3, 13]: 1
Transaminases increase, grade 1: number of patients with an event [3, 13]: 1
dose-limiting toxicities (DLTs) ([3]; rucaparib 400 mg BID + bevacizumab 15 mg/kg d1 q21d): No DLTs
Abdominal pain, grade 1: number of patients with an event [3, 14]: 1
Arthralgia, grade 1: number of patients with an event [3, 14]: 1
Bleeding gums, grade 1: number of patients with an event [3, 14]: 1
Diarrhea, grade 1: number of patients with an event [3, 14]: 1
Diarrhea, grade 1: number of total events [3, 14]: 3
Dysgeusia, grade 1: number of patients with an event [3, 14]: 1
Dysgeusia, grade 2: number of patients with an event [3, 14]: 1
Fatigue, grade 1: number of patients with an event [3, 14]: 1
Flushes, grade 1: number of patients with an event [3, 14]: 1
High cholesterol, grade 1: number of patients with an event [3, 14]: 1
High cholesterol, grade 2: number of patients with an event [3, 14]: 1
Hypertension, grade 2: number of patients with an event [3, 14]: 3 (3)
Hypertension, grade 2: number of total events [3, 14]: 3 (3)
Insomnia, grade 2: number of patients with an event [3, 14]: 1
Nausea, grade 1: number of patients with an event [3, 14]: 2 (2)
Nausea, grade 1: number of total events [3, 14]: 2 (2)
Transaminases increase, grade 1: number of patients with an event [3, 14]: 1
Vomiting, grade 1: number of patients with an event [3, 14]: 1
dose-limiting toxicities (DLTs) ([3]; rucaparib 500 mg BID + bevacizumab 15 mg/kg d1 q21d): No DLTs
ALT increase, grade 2: number of patients with an event [3, 15]: 1
ALT increase, grade 3: number of patients with an event [3, 15]: 1
AST increase, grade 2: number of patients with an event [3, 15]: 1
AST increase, grade 3: number of patients with an event [3, 15]: 1
Abdominal pain, grade 1: number of patients with an event [3, 15]: 1
Arthralgia, grade 1: number of patients with an event [3, 15]: 1
Arthralgia, grade 2: number of patients with an event [3, 15]: 1
Constipation, grade 2: number of patients with an event [3, 15]: 1
Depression, grade 1: number of patients with an event [3, 15]: 1
Depression, grade 1: number of total events [3, 15]: 2
Depression, grade 2: number of patients with an event [3, 15]: 1
Depression, grade 3: number of patients with an event [3, 15]: 1
Diarrhea, grade 1: number of patients with an event [3, 15]: 1
Dysgeusia, grade 1: number of patients with an event [3, 15]: 1
Epigastralgia, grade 1: number of patients with an event [3, 15]: 1
Fatigue, grade 1: number of patients with an event [3, 15]: 1
Fever, grade 2: number of patients with an event [3, 15]: 1
Hallucination, grade 3: number of patients with an event [3, 15]: 1
Headache, grade 1: number of patients with an event [3, 15]: 1
Lack of appetite, grade 1: number of patients with an event [3, 15]: 1
Limb pain, grade 1: number of patients with an event [3, 15]: 1
Mucositis, grade 1: number of patients with an event [3, 15]: 1
Nausea, grade 1: number of patients with an event [3, 15]: 3
Nausea, grade 1: number of total events [3, 15]: 4
Nausea, grade 2: number of patients with an event [3, 15]: 1
Nausea, grade 2: number of total events [3, 15]: 3
Neutrophils decreased, grade 2: number of patients with an event [3, 15]: 1
Skin bruises, grade 1: number of patients with an event [3, 15]: 1
Stranguria, grade 1: number of patients with an event [3, 15]: 1
Toothache, grade 1: number of patients with an event [3, 15]: 1
patients affected by DLTs ([3]; rucaparib 600 mg BID + bevacizumab 15 mg/kg d1 q21d): two out of three patients
patients with dose reduction due to a TEAE (patients [4]): 55%
patients with grade 3 or higher TEAEs (patients [4]): 56%
patients with grade 3 or higher anemia (patients [4]): 19%

bevacizumab
most frequent bevacizumab-related AE ([3]; combination with rucaparib): hypertension

Cn1ncnc1[C@H]1c2n[nH]c(=O)c3cc(F)cc(c23)N[C@@H]1c1ccc(F)cc1 [talazoparib]
potency for DNA trapping [5]: more potent DNA trapping abilities

NC(=O)c1cccc2cn(-c3ccc([C@@H]4CCCNC4)cc3)nc12 [niraparib]
PFS adjusted hazard ratio [6]: 0.35
incidence of thrombocytopenia and hypertension (patients [1]; vs olaparib or rucaparib): higher incidence
